# Shown are actives, neighbours in structure and some others; about 2.3% of the full set was active somewhere.
# Cneo AK release – Cryptococcus neoformans lysis via adenylate kinase release. lysis activity, % at 15 µM. 0.2% of 360,000 active. C. neoformans lysis, adenylate kinase release luminescence, 4 h; normalised: neutral wells 0, clomiphene wells 100;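 active means mean lysis activity across replicates of at least 80%, whatever share of replicates individually reach that level; inactive means mean lysis activity below 80%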
#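 Test system: log-phase Cryptococcus neoformans yeast cells. Input: 5 × 10^6 yeast cells/mL. Medium: fresh YPD growth medium. Doses: single dose. Incubation: static 4 h at 37 °C with compound, 1 h detection. Measured by: luminescent adenylate kinase detection reagent. Read-out: signal increase indicating cell lysis. Benchmarks: Clomiphene.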
# DENV2 CPE – protects cells from dengue virus 2 cytopathic effect; AID 651640; DENV2-infected cells, cytopathic effect rescue, plate reader; CPE inhibition, % at 9.99 µM; 1.7% of 350,000 active; in the data active means CPE inhibition above about 20%, passing the limit was not always enough; tested in BHK-21 cells;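 further: 0% = median of neutral control wells and 100% = median of positive control wells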
# Statin myotox sup – suppressors of simvastatin-induced myotoxicity in C2C12 myotubes | ATP luminescence, 48 h; scaled: DMSO 0, geranylgeraniol control 100 | rescue of ATP level, % at 7.49 µM | AID 602340 | 0.78% of 330,000 active;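 active means mean ATP rescue above about 67%, or every replicate alone reaching that limit, limit read from the data, passing the limit was not always enough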;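 further: myotubes were challenged with 10 µM simvastatin during compound exposure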
# ERp5 inh – blocks human ERp5 reductase activity on insulin | Q15084 | ERp5 insulin aggregation, absorbance 650 nm, 90 min | inhibition, % at 9.99 µM | 0.05% of 350,000 active | AID 651711;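 active means mean replicate inhibition above about 25%, with every replicate also reaching it, limit read from the data, passing the limit was not always enough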
# Target sequence (Q15084 whole entry, looked up): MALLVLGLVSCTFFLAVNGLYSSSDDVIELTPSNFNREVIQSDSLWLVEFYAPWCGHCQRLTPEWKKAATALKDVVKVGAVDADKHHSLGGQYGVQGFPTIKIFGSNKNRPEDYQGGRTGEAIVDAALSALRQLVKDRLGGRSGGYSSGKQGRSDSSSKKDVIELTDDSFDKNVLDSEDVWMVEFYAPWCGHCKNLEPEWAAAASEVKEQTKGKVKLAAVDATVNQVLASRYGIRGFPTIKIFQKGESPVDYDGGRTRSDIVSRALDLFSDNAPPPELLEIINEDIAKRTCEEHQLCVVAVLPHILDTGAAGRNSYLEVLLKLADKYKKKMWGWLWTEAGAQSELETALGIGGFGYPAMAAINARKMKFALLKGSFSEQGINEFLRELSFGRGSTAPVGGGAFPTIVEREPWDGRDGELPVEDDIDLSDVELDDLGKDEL
# PDI turbidity – inhibitors of human protein disulfide isomerase; PDI insulin aggregation turbidity, A650, 90 min; 0.052% of 350,000 active; inhibition, % at 10 µM; AID 588391; P07237;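 active means mean inhibition across replicates of 30% or more, whatever share of single replicates reach that level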
# F508del corr – CFTR F508del correction in bronchial cells; 0.36% of 350,000 active; AID 720511; CFBE cells, YFP halide quenching; stimulated with forskolin plus potentiator P3; % fluorescence drop versus neutral controls; activity (quench increase), % at 7.58 µM;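 active means mean added fluorescence quench of at least 8% versus neutral control, with both replicates also reaching 8%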;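 further: cells transiently co-express mutant CFTR-F508del with the halide-sensitive YFP; corrector assay measuring rescue of mutant channel to the surface after 24 h compound exposure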
# * hit, by the source's call; . = not tested or not shown; ! = a repeat was not active.
SMILES,Cneo AK release,DENV2 CPE,Statin myotox sup,ERp5 inh,PDI turbidity,F508del corr
CCOS(C)(=O)=O,2,48*,1,-6,.,-3
COc1ccc(CCNCc2cccn2C)cc1OC,0,69*,-6,2,0,2
COC(=O)C1=C(c2ccc(F)cc2OCc2ccccc2)C[C@@H]2CC[C@H]1N2C(=O)N1CCC(O)(c2ccc(Cl)cc2)CC1,-1,77*,-2,-3,2,1
C[C@]12CCC(OC(=O)CCC(=O)O)CC1=CCC1C2CC[C@]2(C)C(=O)CCC12 (stereo partly drawn),0,-5,34,-4,3,-1
O=C(Cc1ccccn1)N1CCCCN2[C@H](C1)[C@H](c1ccc(-c3ccccc3)cc1)[C@@H]2CO,1,43*,.,10,.,-1
C[C@@H]1CN([C@@H](C)CO)C(=O)CCCn2nncc2CO[C@H]1CN(C)C(=O)Oc1cccc2ccccc12,88*!,0,2,0,-2,0
O=C1NC(=O)C(=Cc2c(Cl)cccc2Cl)C(=O)N1,.,-5,.,-6,0,8.7*
CC(=O)O[C@H]1C[C@@H]2OC3C=C(C)CCC3(C)[C@@]1(C)[C@@]21CO1 (stereo partly drawn),.,106*,.,2,-7,0
COC(=O)C1C(c2ccc(C)cc2)CC2CCC1N2C (stereo not drawn),.,28*,.,0,.,3
O=C(Cc1ccccc1)N1CCCCN2[C@H](CO)[C@@H](c3ccc(C#Cc4ccccc4)cc3)[C@H]2C1,46,-2,.,2,.,0
O=C(Cc1ccccn1)N1CCCCN2[C@H](CO)[C@@H](c3ccc(-c4ccccc4)cc3)[C@H]2C1,0,6,.,0,.,0
CCCC#Cc1ccc([C@@H]2[C@H]3CN(C(=O)Cc4ccccn4)CCCCN3[C@H]2CO)cc1,-1,-3,.,-3,.,2
C[C@@H]1CN([C@@H](C)CO)C(=O)c2c(c3ccccc3n2C)-c2ccccc2CO[C@H]1CN(C)C(=O)Oc1ccccc1,.,-4,.,-4,.,-1
COC(=O)[C@@H]1[C@@H](CO)[C@@H]2Cn3c(ccc(-c4ccc(F)cc4)c3=O)[C@H]1N2Cc1ccccc1,1,-6,32,1,.,2
CC(C)OC(=O)C1C(c2ccc(I)cc2)CC2CCC1N2C (stereo not drawn),.,4,.,4,.,5
COc1ccc(CN2C(=O)CC(=O)NC2=O)cc1,-1,.,2,.,-1,.
O=C1CC(=O)N(Cc2ccccc2)C(=S)N1,0,23*,6,5,6,0
CCCC[C@@H](C)C[C@@H](C)C(=O)N(C)[C@@H](CC(C)C)C(=O)N[C@H](C(=O)N(C)[C@H](C(=O)N1C[C@@H](O)C[C@H]1C(=O)N1C(=O)C=C[C@@H]1C)C(C)C)C(C)OC(C)=O (stereo partly drawn),4,.,-333,.,37*,.
COC(=O)C1=C(c2cccc(OCc3ccccc3)c2)C[C@@H]2CC[C@H]1N2C(=O)NCc1ccc(Cl)cc1,2,25*,3,6,-3,-2
CCN1C[C@]2(COC)CC[C@H](O)[C@]34C1[C@](O)([C@@H](OC)[C@H]23)[C@@]1(O)C[C@H](OC)[C@H]2C[C@@H]4[C@@H]1[C@H]2OC,-1,-8,-7,7,0,2
COC(=O)[C@@H]1[C@@H](CO)[C@@H]2Cn3c(ccc(-c4ccccc4F)c3=O)[C@H]1N2,1,1,38,0,.,.
CN1C(=O)C(C2c3ccccc3C(=O)N2Cc2ccccc2)C(=O)N(C)C1=O (stereo not drawn),5,.,108*,.,-6,.
CC(=O)OC1CC2OC3C=C(C)CCC3(C)C1(C)C21CO1 (stereo not drawn),24,-11,210*,-4,.,-9
Cc1ccccc1S(=O)(=O)N1[C@@H]2c3ccc(-c4cccnc4)c(=O)n3C[C@H]1[C@H](CO)[C@H]2C(=O)O,-2,1,-14,1,.,-3
CCN1C[C@]2(COC(=O)c3ccccc3N)CC[C@H](OC)C34[C@@H]5C[C@H]6[C@H](OC)[C@@H]5[C@](O)(C[C@@H]6OC)[C@@](O)([C@H]13)[C@@H](OC)[C@@H]42,2,8,12,2,45*,7
SMILES,Cneo AK release,DENV2 CPE,Statin myotox sup,ERp5 inh,PDI turbidity,F508del corr
N#Cc1cccc(-c2ccc([C@@H]3[C@@H](CO)N4CCCCN(C(=O)Cc5ccccc5)C[C@H]34)cc2)c1,1,11,.,0,.,-1
COc1ccc2c(c1)C13CCN4CC5=CCOC6CC(=O)N2C1C6C5CC43 (stereo not drawn),-1,71*,-2,5,.,3
COC(=O)[C@@H]1[C@@H](CO)[C@@H]2Cn3c(ccc(C4=CCCCC4)c3=O)[C@H]1N2C(=O)NC(C)C,0,-10,-2,-7,.,-3
COCCO[C@H]1CC[C@@]2(C)C(=CCC3C2CC[C@@]2(C)C3CC[C@]2(C)O)C1 (stereo partly drawn),-2,0,-16,-11,0,8.7*
COC(=O)[C@H]1[C@H](CO)[C@H]2Cn3c(ccc(C4=CCCC4)c3=O)[C@@H]1N2CC1CCCC1,.,15,.,-5,.,0
COC(=O)[C@@H]1[C@@H](CO)[C@@H]2Cn3c(ccc(-c4cccc(OC)c4)c3=O)[C@H]1N2CC1CC1,-3,-1,6,-1,.,.
C[C@@H]1CC2C3CC=C4C[C@@H](O)CC[C@]4(C)C3CC[C@]2(C)[C@H]1O (stereo partly drawn),1,4,0,3,3,1
O=c1[nH]c2ccccc2n1C1CCN(C(c2cccc3ccccc23)c2nnnn2-c2ccc3c(c2)OCCO3)CC1 (stereo not drawn),1,25*,-38,-1,.,5
O=C(NN=Cc1ccc(N(CCCl)CCCl)cc1)c1cccnc1,1,19,6,3,-2,6
Cc1nc(C)c(C(=O)NN=Cc2ccc(N(CCCl)CCCl)cc2)s1,.,-8,.,3,-20,8.7*
CN1CCN(c2ccc([N+](=O)[O-])c3no[n+]([O-])c23)CC1,-3,-2,55,1,2,18*
COC(=O)[C@@H]1[C@@H](CO)[C@@H]2Cn3c(ccc(-c4cccc(OC)c4)c3=O)[C@H]1N2C(=O)c1cnccn1,0,-12,4,0,.,-1
Cc1cccc(S(=O)(=O)N2[C@@H]3c4ccc(-c5ccccc5)c(=O)n4C[C@H]2[C@H](CO)[C@H]3C(=O)O)c1,-11,-2,-2,-1,.,-3
CCN1[C@@H]2c3ccc(-c4cccc(C(=O)N(C)C)c4)c(=O)n3C[C@H]1[C@H](CO)[C@H]2C(=O)OC,-6,-1,-6,-11,.,2
CC=Cc1ccc2n(c1=O)C[C@H]1[C@H](CO)[C@@H](C(=O)OC)[C@@H]2N1CC1CCOCC1 (mixture of isomers),-1,-6,-4,-7,.,.

# Source: PubChem BioAssay (Broad Institute)
